Data on 7 compounds can be found in article PMC9066701 (RSC Advances, 2019).

Data set [1] concerns HepG-2 cells. Nature of the data set: Mitochondrial membrane potential by JC-1 staining. Format: cell-based, human. The following applies: HepG-2, 30 μM, 48 hours, negative control 5.42.
Data set [2] concerns BGC803 human gastric cancer cell line. Nature of the data set: MTT cytotoxicity assay, BGC803. Format: cell-based. The following applies: read-out: IC50 BGC803. In outline: (§1)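 Adherent cells kept in DMEM with 10% FBS at 37 °C, 5% CO2, seeded at 5 × 10^3 cells per well and left overnight. Test compound in DMF diluted in medium (DMF final < 0.4%) for 48 h at 37 °C. MTT (5 mg mL−1) added for 4 h, formazan dissolved in DMSO, A570 read. IC50 from % inhibition versus log concentration; cisplatin run as reference.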

The test system of data set [3] is HepG-2 human hepatocellular carcinoma cell line. Kind of data set: MTT cytotoxicity assay, HepG-2. The format is cell-based. The following applies: read-out: IC50 HepG-2. The method in brief: as §1
Background: Tetrazolium assays rely on reduction of a dye to a coloured formazan, in cell work by metabolically active cells.

The test system of data set [4] is NCI-H460 large cell lung cancer cell line. Nature of the data set: MTT cytotoxicity assay, NCI-H460. Format: cell-based. The note with it: read-out: IC50 NCI-H460. The method in brief: as §1
In data set [5] the test system is MCF-7 human breast carcinoma cell line. Nature of the data set: MTT cytotoxicity assay, MCF-7. The note with it: read-out: IC50 MCF-7. The format is cell-based. In outline:
as §1

In data set [6] the test system is SGC7901/CDDP cisplatin-resistant gastric cancer cell line. Kind of data set: MTT cytotoxicity assay, SGC7901/CDDP. The format is cell-based. The note with it: read-out: IC50 SGC7901/CDDP, 48 h drug exposure. In outline: as §1
The test system of data set [7] is HepG-2 cells. Nature of the data set: Annexin V-FITC/PI apoptosis assay by flow cytometry. Format: cell-based, human. The following applies: HepG-2, 50 μM, 24 hours. On the technique in general: A flow cytometer gives signals particle by particle.
Data set [8] relates to HUVEC human umbilical vein endothelial cell line. Nature of the data set: MTT cytotoxicity assay, HUVEC. Format: cell-based. The following applies: read-out: IC50 HUVEC, 48 h drug exposure, normal cells. In outline:
as §1

Data set [9] has as its system SGC7901 gastric cancer cell line. Kind of data set: MTT cytotoxicity assay, SGC7901. Format: cell-based. The note with it: read-out: IC50 SGC7901, 48 h drug exposure. The method in brief: as §1
The conditions of data set [10]: reported for kiteplatin; same experimental conditions; cited from earlier work.
The conditions of data set [11]: PBS, 37 °C, pH 7.0; cited from earlier work.

Like-named read-outs stand apart in the source and are kept apart here.

With `N#CC(C#N)=NNc1cccc(Cl)c1` [CCCP, carbonylcyanide-m-chlorophenylhydrazone], the “Red-green fluorescence ratio (FL2/FL1)” value in data set [1] is 0.04.
As for `N.N.O=C([O-])C1(C(=O)[O-])CCC1.[Pt+2]` [Carboplatin, carboplatin], the IC50 was 77.1 ± 5.35 µM in [2] (MTT assay, 48 h drug exposure); 42.3 ± 2.55 µM in [3] (MTT assay, 48 h drug exposure); 52.9 ± 4.98 µM in data set [4] (MTT assay, 48 h drug exposure); 179 ± 10.6 µM in data set [5] (MTT assay, 48 h drug exposure). In addition, the “Red-green fluorescence ratio (FL2/FL1)” value in data set [1] is reported as 2.56.
Consider `N.N.[Cl][Pt][Cl]` [Cisplatin, cisplatin], for which the IC50 was 35.6 ± 2.55 µM in data set [6]; 21.6 ± 1.35 µM in data set [2] (MTT assay, 48 h drug exposure); 27.8 ± 2.56 µM in data set [3] (MTT assay, 48 h drug exposure); 14.8 ± 1.35 µM in data set [4] (MTT assay, 48 h drug exposure); 29.2 ± 1.38 µM in data set [5] (MTT assay, 48 h drug exposure); 36.9 ± 2.23 µM in data set [8]. Further, in [9], the IC50 was determined as 9.96 ± 0.87 µM. Moreover, the “Red-green fluorescence ratio (FL2/FL1)” value in data set [1] worked out at 0.54. Further, in data set [7], the “apoptotic rate (early + late)” value came out at 28.79%.
Consider `O=C(O)C(Cl)Cl` [DCA, Dichloroacetate], for which the IC50 in [2] (Homo sapiens, BGC803, 48 h) was over 100 µM; in data set [3] (Homo sapiens, HepG2, 48 h), over 100 µM; in data set [4] (Homo sapiens, NCI-H460, 48 h) it was over 100 µM; in data set [5] (Homo sapiens, MCF7, 48 h), over 100 µM. Further, the “Red-green fluorescence ratio (FL2/FL1)” value in data set [1] is 4.17.
`O=C1[O][Pt]2([NH][C@@H]3CCCC[C@H]3[NH]2)[O]C1=O` [Oxaliplatin, oxaliplatin]: the IC50 in data set [6] was 99.4 ± 5.23 µM; in data set [2] (MTT assay, 48 h drug exposure), 29.1 ± 1.65 µM; in [3] (MTT assay, 48 h drug exposure) it was 26.5 ± 2.55 µM; in data set [4] (MTT assay, 48 h drug exposure), 13.4 ± 1.13 µM; in data set [5] (MTT assay, 48 h drug exposure) it was 41.3 ± 3.43 µM; in data set [8] it was 51 ± 4.42 µM. Further, the IC50 in data set [9] is 13.5 ± 1.55 µM. The “Red-green fluorescence ratio (FL2/FL1)” value in [1] stood at 0.94. Moreover, the “apoptotic rate (early + late)” value in data set [7] amounted to 21.74%.
What is called half-life is the time needed for the level to fall by half in the phase considered. In the case of `NC1CCC(N)CC1.[Cl][Pt+2][Cl]` (stereo not shown) [kiteplatin], in [10], the half-life was 1 h.
As to “ct-[Pt(NH3)2(TFA)2(CBCDA)] [ct-[Pt(NH3)2(TFA)2(CBCDA)] (5)]”, the t1/2 in data set [11] is 2.37 h.
